The source made the active and inactive calls. No cut-off for these calls is given here.
Tests used:
[1] = molecular target: Sigma non-opioid intracellular receptor 1 (Cavia porcellus, UniProt Q60492); assay: Displacement of (+)-[3H]pentazocine from Dunkin guinea pig brain sigma 1 receptor
[2] = Displacement of [3H]DTG from Wistar Hannover rat liver sigma 2 receptor
MCF7 [3] = assay: Cellular uptake in human MCF7 cells at 50 to 100 nM after 20 to 40 mins by spinning disk confocal microscopy; assay type: ADME, cell-based; settings: mcf7, 0.1 µM
Procedure, shortened: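 Live and fixed MCF7 cells imaged by spinning-disk confocal microscopy from 50 nM ligand onward; intracellular fluorescence intensity followed over time after treatment. Excitation 405 nm […], 488 nm (green) or 561 nm (red channel), according to fluorophore.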

[4] = Drug uptake in cytoplasm of human MCF7 cells at 100 to 500 nM after 45 mins by spinning disk confocal microscopy; assay type: ADME, cell-based; settings: mcf7, 0.75 h, 0.5 µM
Procedure, shortened: (§1)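 MCF7 cells seeded in chamber slides 24 h ahead, treated 45 min with 100 or 500 nM ligand, fixed in 2% PFA for 30 min at 37 °C, washed with PBS. Spinning-disk confocal imaging, background-corrected; subcellular localization assessed, nuclear signal from pixel intensity profiles. Excitation 405, 488 or 561 nm depending on fluorophore.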

[5] = Drug uptake in perinuclear region of human MCF7 cells at 100 nM after 45 mins by spinning disk confocal microscopy; assay type: ADME, cell-based; settings: mcf7, 0.75 h, 0.1 µM; procedure, shortened: as §1
[6] = Drug uptake in vesicle of human MCF7 cells at 100 to 500 nM after 45 mins by spinning disk confocal microscopy; assay type: ADME, cell-based; settings: mcf7, 0.75 h, 0.5 µM; procedure, shortened: as §1
[7] = Drug uptake in nucleus of human MCF7 cells at 500 nM after 45 mins by spinning disk confocal microscopy; assay type: ADME, cell-based; settings: mcf7, 0.75 h, 0.5 µM; procedure, shortened: as §1
MCF7 [8] = assay: Cellular uptake in human MCF7 cells at 25 to 100 nmol/L after 45 mins […]; assay type: ADME, cell-based; settings: mcf7, 0.75 h
MCF7 [9] = assay: Binding affinity to sigma 2 receptor overexpressed in human MCF7 cells assessed as compound internalization by measuring cellular accumulation at 25 nmol/L after 45 mins by flow cytometry in presence of PB28; assay type: cell-based
MCF7 [10] = assay: Binding affinity to sigma 2 receptor overexpressed in human MCF7 cells assessed as compound internalization by measuring cellular accumulation at 25 nmol/L after 45 mins by flow cytometry in presence of cis-1-cyclohexyl-4-[4-(2,6-difluorophenyl)cyclohexyl]piperazine; assay type: cell-based
MCF7 [11] = assay: Binding affinity to sigma 2 receptor in human MCF7 cells at 100 nmol/L after 45 mins by FACS analysis in presence of DTG and (+)-pentazocine; assay type: cell-based
[12] = Displacement of 2-(6-{1-[3-(4-Cyclohexylpiperazin-1-yl)propyl]-1,2,3,4-tetrahydronaphthalen-5-yloxy}hexyl)-5-dimethylamino-1H-isoindole-1,3(2H)-dione from sigma 2 receptor in human MCF7 cells after 45 mins by FACS analysis; assay type: cell-based
Procedure, shortened: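 Intact, nonpermeabilized MCF7 cells incubated with competitor at 0.1 nmol/L–10 μmol/L followed by 100 nmol/L fluorescent σ2 tracer for 45 min at 37 °C. Washed twice with PBS, detached with dissociation solution, resuspended in PBS. Flow cytometry at 530 nm band-pass, 10 000 events; IC50 taken from displacement curve.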

[13] = Displacement of [3H]DTG from sigma 2 receptor in human MCF7 cells after 45 mins by FACS analysis; assay type: cell-based

Sequence of Sigma non-opioid intracellular receptor 1 (Q60492 whole entry): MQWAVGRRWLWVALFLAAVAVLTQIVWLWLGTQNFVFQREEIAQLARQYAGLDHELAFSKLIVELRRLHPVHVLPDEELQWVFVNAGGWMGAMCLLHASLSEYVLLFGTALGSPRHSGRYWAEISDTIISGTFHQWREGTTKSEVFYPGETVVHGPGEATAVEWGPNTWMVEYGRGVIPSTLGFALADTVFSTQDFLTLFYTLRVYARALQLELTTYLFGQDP

Ki [1] [nM]	Ki [2] [nM]	Drug uptake (MCF7 [3])	Drug uptake [4]	Drug uptake [5]	Drug uptake [6]	Drug uptake [7]	Drug uptake (MCF7 [8])	IC50 [12] [nM]	IC50 [13] [nM]	Structure (SMILES)	Activity (MCF7 [9])	Activity (MCF7 [10])	Activity (MCF7 [11])
258	31.2									O=[N+]([O-])c1ccc(NCCCCCCCCCCOc2cccc3c2CCCC3CCCN2CCN(C3CCCCC3)CC2)c2nonc12 (stereo not given)			
		Active	Active	Active	Active	Active	Active			O=[N+]([O-])c1ccc(NCCCCCCOc2cccc3c2CCCC3CCCN2CCN(C3CCCCC3)CC2)c2nonc12 (stereo not given)	inactive	inactive	
5.37	6.9	Active	Active	Active	Active	Active	Active			CN(C)c1ccc2c(c1)C(=O)N(CCCCCCOc1cccc3c1CCCC3CCCN1CCN(C3CCCCC3)CC1)C2=O (stereo not given)	inactive	inactive	inactive

More lines, now with the values behind:

Structure (SMILES)	Ki [1] [nM]	Ki [2] [nM]	Drug uptake (MCF7 [3])	Drug uptake [4]	Drug uptake [5]	Drug uptake [6]	Drug uptake [7]	Drug uptake (MCF7 [8])	IC50 [12] [nM]	IC50 [13] [nM]	Activity (MCF7 [9])	Activity (MCF7 [10])	Activity (MCF7 [11])
CCN(CC)c1ccc2cc(/C=C/C3=[N+](CCCCCC(=O)NCCCCCCOc4cccc5c4CCCC5CCCN4CCN(C5CCCCC5)CC4)c4ccccc4C3(C)C)c(=O)oc2c1.[Br-] (stereo not given)	235	161	Active	Active	Active	Active	Active						
Nc1ccc2c3c(cccc13)C(=O)N(CCCCCCOc1cccc3c1CCCC3CCCN1CCN(C3CCCCC3)CC1)C2=O (stereo not given)	156	6.57	Active	Active	Active	Active	Active	Active			inactive	inactive	
COc1cccc2c1CCCC2CCCN1CCN(C2CCCCC2)CC1 (stereo not given)									4.27	1.2			
